High-throughput results as filed in PubChem BioAssay.
Sampled rows, rich in hits. Any-hit rate of the full collection: about 2.5%.
Pemphigus Ab inh = inhibitors of pemphigus antibody binding to DSG3, primary screen, biochemical, bead-based, flow cytometry, scFv-GFP; Desmoglein-3 (Homo sapiens), P32926; DSG3-coupled beads, scFv-anti-DSG3-GFP binding; stronger effect = lower value; binding (percent of control), % at 10 µM; 310,000 compounds, 0.48% hits;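 active = binding more than 3 SD below its plate's average and above zero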
Target sequence (P32926 whole entry, looked up): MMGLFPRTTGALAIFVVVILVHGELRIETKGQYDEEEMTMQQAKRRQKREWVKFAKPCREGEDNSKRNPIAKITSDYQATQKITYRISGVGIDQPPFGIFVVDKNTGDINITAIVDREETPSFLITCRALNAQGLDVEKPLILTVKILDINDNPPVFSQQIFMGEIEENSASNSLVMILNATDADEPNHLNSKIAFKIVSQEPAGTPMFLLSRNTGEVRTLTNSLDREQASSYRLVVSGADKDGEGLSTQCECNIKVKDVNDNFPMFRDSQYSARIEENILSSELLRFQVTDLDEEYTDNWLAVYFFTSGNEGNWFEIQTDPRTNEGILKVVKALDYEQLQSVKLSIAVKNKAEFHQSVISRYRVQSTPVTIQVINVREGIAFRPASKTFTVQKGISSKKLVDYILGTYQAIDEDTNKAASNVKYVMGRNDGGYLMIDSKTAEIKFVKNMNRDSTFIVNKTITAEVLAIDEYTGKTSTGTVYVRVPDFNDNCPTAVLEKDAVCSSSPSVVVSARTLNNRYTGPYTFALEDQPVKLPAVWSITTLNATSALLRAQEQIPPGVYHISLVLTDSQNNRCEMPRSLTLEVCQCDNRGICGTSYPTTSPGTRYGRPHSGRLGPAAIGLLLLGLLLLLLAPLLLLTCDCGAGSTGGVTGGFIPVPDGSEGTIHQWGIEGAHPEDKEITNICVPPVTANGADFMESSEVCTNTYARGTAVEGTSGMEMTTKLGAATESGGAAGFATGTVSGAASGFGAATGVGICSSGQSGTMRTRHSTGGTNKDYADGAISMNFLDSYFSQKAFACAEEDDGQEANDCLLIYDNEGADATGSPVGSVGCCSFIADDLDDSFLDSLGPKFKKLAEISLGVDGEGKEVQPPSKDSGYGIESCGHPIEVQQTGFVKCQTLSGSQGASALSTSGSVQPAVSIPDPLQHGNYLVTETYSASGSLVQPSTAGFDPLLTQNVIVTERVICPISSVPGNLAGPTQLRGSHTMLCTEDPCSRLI
MBD2 DNA inh = inhibitors of MBD2 binding to methylated DNA, primary screen, biochemical, TR-FRET, DNA-binding domain, human; Methyl-CpG-binding domain protein 2 (Homo sapiens), Q9UBB5; MBD2 binding to methylated oligonucleotide; inhibition, % at 4.4 µM; 370,000 compounds, 0.31% hits; in the data active = inhibition above about 13%
UHRF1 binding = UHRF1 methylated DNA binding inhibitors, primary screen, counter-screen for MBD2 inhibitor project, biochemical, TR-FRET, human UHRF1, single concentration | UHRF1 binding to methylated oligo | inhibition, % at 4.4 µM | 370,000 compounds, 0.75% hits; in the data active = inhibition above about 21%;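 also: UHRF1 SRA domain binding a hemimethylated CpG hairpin DNA probe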
DNMT1 inh = human DNMT1 methyltransferase inhibitors, primary screen, biochemical, molecular beacon, fluorescence, HinP1I cleavage, uHTS | DNA (cytosine-5)-methyltransferase 1 (Homo sapiens), P26358 | 360,000 compounds, 0.83% hits | inhibition (reported as % activation of signal), % at 10 µM; in the data active = inhibition above about 50%
NS3 helicase inh = inhibitors of HCV NS3 helicase, primary screen, biochemical, Cy5 molecular beacon fluorescence | Hepatitis C virus NS3 helicase | NS3 helicase DNA unwinding | inhibition, % at 10.9 µM | 290,000 compounds, 0.56% hits | AID 1800, 2009;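 active = inhibition above the mean of all tested compounds plus 3 SD, set per campaign, cut at about 35% in these data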
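Material: hepatitis C virus NS3 helicase domain fragment enzyme; measured by: Cy5 fluorescence, 0 and 60 min reads; control set: DMSO and thioflavine S; incubation: 60 min unwinding reaction at 25 °C after ATP addition; read-out basis: % inhibition from 60/0 min fluorescence ratio, DMSO 0%, thioflavine S 100%; repeats: singlicate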
SUMO1 PPI mod = modulators of SUMO1 protein-protein interactions, primary screen, biochemical, uHTS; Small ubiquitin-related modifier 1 (Homo sapiens), P63165; SUMO1 binding to a labelled peptide, TR-FRET, 1 h; inhibition, % at 20 µM; 360,000 compounds, 0.33% hits; in the data active = inhibition above about 37%
DNMT1 interf DR = spectral interference with molecular beacon fluorescence, dose response, artefact control for DNMT1 inhibitor project, biochemical, fluorescent molecular beacon | spectral interference counter-screen | 200 tested, under 10 active | shares compounds with DNMT1 inh | AID 602382, 2012 | IC50, µM; call rule not given here
DNMT1 inh conf = DNMT1 methyltransferase inhibitor retest, confirmation, biochemical, molecular beacon, fluorescence, single concentration. shares compounds with DNMT1 inh. DNMT1 molecular beacon HinP1I cleavage. inhibition, % at 10 µM. 2,300 compounds, 8% hits. AID 602385, 2012;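 active = average inhibition of at least 30% in the single-concentration confirmation test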
DNMT1 interf = counter-screen for DNMT1 inhibitors: spectral interference; shares compounds with DNMT1 inh; DNMT1 molecular beacon spectral interference counterscreen, fluorescence 485/520; activation (fluorescence interference), % at 10 µM; 2,300 compounds, 1% hits; AID 602387;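 active = activation of at least 30% at 10 µM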;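 also: DNMT1 catalytic domain with a HinP1I cleavage step and a FAM/dabcyl DNA beacon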
Each line names hits and unclear results; the compound was inactive in the other large screens (follow-up assays come after a bar, where shown).

O=C(c1cc(-c2ccco2)nc2ccccc12)N1CCCC(C(F)(F)F)C1 (stereo not drawn)	DNMT1 inh 66 (no result: NS3 helicase inh) | DNMT1 inh conf inactive | DNMT1 interf inactive
CCC(=O)Nc1c(C#N)c2nc3ccccc3nc2n1C1CCCCC1	DNMT1 inh 94, SUMO1 PPI mod 72 | DNMT1 inh conf inactive | DNMT1 interf inactive
CCCN(C(=O)c1cccc(-n2cccc2)c1)c1c(N)n(Cc2ccccc2)c(=O)[nH]c1=O	UHRF1 binding 26, DNMT1 inh 81 (no result: NS3 helicase inh) | DNMT1 inh conf inactive | DNMT1 interf inactive
O=C1C2CC=C(Cl)CC2C(=O)N1CCCCCCN1C(=O)C2CC=C(Cl)CC2C1=O (stereo not drawn)	DNMT1 inh 61.4 | DNMT1 inh conf inactive | DNMT1 interf inactive
CC(=C\C(=O)O)/C(=C/c1ccc(C)o1)C(=O)O	DNMT1 inh 78 | DNMT1 inh conf inactive | DNMT1 interf inactive
Cc1ccc(-c2nc3ccccc3s2)cc1NC(=S)NC(=O)c1ccccc1	none
Cn1cccc1CC(=O)N/N=C/c1cccc([N+](=O)[O-])c1	DNMT1 inh 94 | DNMT1 inh conf inactive | DNMT1 interf inactive
O=C(N/N=C/c1ccc2c(c1)OCO2)c1cc(-c2ccco2)nc2ccccc12	DNMT1 inh 72 (no result: NS3 helicase inh) | DNMT1 inh conf inactive | DNMT1 interf inactive
COC(=O)c1cc(C#N)c(=O)[nH]c1C	DNMT1 inh 89 | DNMT1 inh conf inactive | DNMT1 interf inactive
O=C(O[C@@H]1Cc2c(O)cc(O)cc2O[C@@H]1c1cc(O)c(O)c(O)c1)c1cc(O)c(O)c(O)c1	none (no result: Pemphigus Ab inh, MBD2 DNA inh, UHRF1 binding, DNMT1 inh, SUMO1 PPI mod)
Cc1ccc(SCC(=O)Nc2nccs2)cc1	none
CCN1CCN(C(c2cccs2)C(C)NC(=O)c2c(F)cccc2F)CC1 (stereo not drawn)	none
Cn1cccc1CC(=O)N/N=C/c1cc([N+](=O)[O-])ccc1Cl	none
Cc1ccc([N+](=O)[O-])cc1NC(=O)Cc1cccs1	DNMT1 inh 80.7 | DNMT1 inh conf inactive | DNMT1 interf inactive
CC1(C)CC(N=c2cc(-c3ccccc3)oc3ccc(Cl)cc23)CC(C)(C)N1	DNMT1 inh 75 | DNMT1 interf DR inactive | DNMT1 inh conf 33 | DNMT1 interf inactive
Cc1ccn2c(NC3CCCCC3)c(C)nc2c1	none (no result: Pemphigus Ab inh)
O=C(O)CN1C(=O)/C(=C\c2ccc(OC(=O)c3ccco3)cc2)SC1=S	none
S=C(Nc1ccccc1Cl)NC1CCN(Cc2ccccc2)CC1	none
COc1cccc(NC(=O)CN(C)C(=O)c2cc(-c3ccco3)nc3ccccc23)c1	DNMT1 inh 55 (no result: NS3 helicase inh) | DNMT1 inh conf inactive | DNMT1 interf inactive
C=C1CCC2C(C)(C(=O)O)CCCC2(C)C1CCC(CO)CCO (stereo not drawn)	none (no result: Pemphigus Ab inh, NS3 helicase inh)
COc1ccc2cc3c(N)nn(C(=O)Cc4ccccc4OC)c3nc2c1	none
Cc1c(C)n(C(=O)CSc2nc3ccccc3[nH]2)c2ccccc12	UHRF1 binding 47, DNMT1 inh 100 | DNMT1 inh conf inactive | DNMT1 interf inactive
COc1ccccc1NS(=O)(=O)c1cccc(NC(=O)NC2CCCCC2)c1	none (no result: Pemphigus Ab inh)
CC(=O)CCS(=O)(=O)c1ccc(Oc2ccc(S(=O)(=O)CCC(C)=O)cc2)cc1	none
CC(c1ccccc1)n1c(-c2cccs2)nc2c(c(=O)c3ccccc3n2C)c1=O (stereo not drawn)	none
Cc1ccc(NC(=O)COc2ccc(Br)cc2CO)cc1S(=O)(=O)N1CCOCC1	none (no result: Pemphigus Ab inh, NS3 helicase inh)
COc1ccc(S(=O)(=O)N2CCC(C(=O)NCCN3CCOCC3)CC2)cc1C	none
CC(/C=C1\N=C(SCc2ccccc2)SC1=O)=C\c1ccccc1	DNMT1 inh 80 | DNMT1 inh conf inactive | DNMT1 interf inactive
Cc1cc(C)c(C#N)c(N2CCCC(C(N)=O)C2)n1 (stereo not drawn)	none
COc1ccc(Cc2c(-c3ccco3)nc3ccc(Cl)cn23)c(C)c1	DNMT1 inh 84 (no result: Pemphigus Ab inh, NS3 helicase inh) | DNMT1 inh conf inactive | DNMT1 interf inactive
CCOC(=O)c1c(C)[nH]c(C=O)c1Cc1cccc(Cl)c1	none
COc1ccc(S(=O)(=O)Cc2ccc(C(=O)O)o2)cc1	none
N=C1S/C(=C\c2ccccc2F)C(=O)N1c1ccc(F)cc1	DNMT1 inh 60 | DNMT1 inh conf inactive | DNMT1 interf inactive
O=C(Cn1[nH]c(=O)c2ccccc2c1=O)Nc1ccc(-c2nnc3n2CCCCC3)cc1	none
O=S(=O)(c1ccc(F)cc1)N1CCN(c2ccccc2)CC1	none
N#Cc1c(N)n(C2CCCCC2)c2nc3ccccc3nc12	none
COC(=O)c1sccc1NC(=O)c1cc(-c2cccc(C)c2)nc2ccccc12	DNMT1 inh 50.1 | DNMT1 inh conf inactive | DNMT1 interf inactive
NS(=O)(=O)c1ccc(CNC(=O)Cc2cccs2)cc1	DNMT1 inh 52 | DNMT1 inh conf inactive | DNMT1 interf inactive
N#Cc1ccc(C(=O)OCC(=O)N2CCOCC2)cc1	none (no result: Pemphigus Ab inh)
C=C(C)C(=O)Nc1cccc(C2=NOC3(C2)C[C@H](C(N)=O)N(C(=O)CC)C3)c1 (stereo partly drawn)	DNMT1 inh 99, SUMO1 PPI mod 62 (no result: MBD2 DNA inh, UHRF1 binding, NS3 helicase inh) | DNMT1 interf DR inactive | DNMT1 inh conf 55 | DNMT1 interf inactive
S=c1[nH]nc(-c2ccco2)n1/N=C/C=C/c1ccco1	UHRF1 binding 26, DNMT1 inh 83 | DNMT1 inh conf inactive | DNMT1 interf inactive
N#CC1=C(N)Oc2cc(N)ccc2C1c1ccsc1 (stereo not drawn)	none
